In ChEMBL document CHEMBL1152689, “Synthesis, tautomerism, and antimicrobial, anti-HCV, anti-SSPE, antioxidant, and antitumor activities of arylazobenzosuberones” (Bioorg Med Chem, 2009):
In brackets after ≈: the same amount, converted by molar mass. Activity calls are given as the source filed them. The calls are words filed in the database; no cut-off is given here.

Assays:
[1] = test system: Penicillium italicum; test: Antimicrobial activity against Penicillium italicum at 1.25 ug/mL by agar diffusion method; format: functional; details: read-out: IZ
[2] = test system: Aspergillus fumigatus; test: Antimicrobial activity against Aspergillus fumigatus at 5 ug/mL by agar diffusion method; format: functional; details: read-out: IZ
[3] = Antioxidant activity assessed as inhibition of peroxynitrite-mediated 3-nitrotyrosine formation by HPLC; format: functional
Summary of the method: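 Tyrosine and peroxynitrite, each 100 µM, reacted with compound at 0–300 µM in 100 mM phosphate buffer pH 7.4 at 37 °C for 15 min. Peroxynitrite made from acidified H2O2 plus KNO2, quenched with NaOH, and kept on ice no longer than 30 min before use.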

[4] = test system: Staphylococcus aureus; test: Antimicrobial activity against Staphylococcus aureus at 2.5 ug/mL by agar diffusion method; format: functional; details: read-out: IZ
[5] = test system: Bacillus subtilis; test: Antimicrobial activity against Bacillus subtilis at 1.25 ug/mL by agar diffusion method; format: functional; details: read-out: IZ
[6] = target: T1, DNA topoisomerase 1 (Homo sapiens) (UniProt P11387); test: Inhibition of topoisomerase 1 relative to etoposide
T1 sequence (whole entry): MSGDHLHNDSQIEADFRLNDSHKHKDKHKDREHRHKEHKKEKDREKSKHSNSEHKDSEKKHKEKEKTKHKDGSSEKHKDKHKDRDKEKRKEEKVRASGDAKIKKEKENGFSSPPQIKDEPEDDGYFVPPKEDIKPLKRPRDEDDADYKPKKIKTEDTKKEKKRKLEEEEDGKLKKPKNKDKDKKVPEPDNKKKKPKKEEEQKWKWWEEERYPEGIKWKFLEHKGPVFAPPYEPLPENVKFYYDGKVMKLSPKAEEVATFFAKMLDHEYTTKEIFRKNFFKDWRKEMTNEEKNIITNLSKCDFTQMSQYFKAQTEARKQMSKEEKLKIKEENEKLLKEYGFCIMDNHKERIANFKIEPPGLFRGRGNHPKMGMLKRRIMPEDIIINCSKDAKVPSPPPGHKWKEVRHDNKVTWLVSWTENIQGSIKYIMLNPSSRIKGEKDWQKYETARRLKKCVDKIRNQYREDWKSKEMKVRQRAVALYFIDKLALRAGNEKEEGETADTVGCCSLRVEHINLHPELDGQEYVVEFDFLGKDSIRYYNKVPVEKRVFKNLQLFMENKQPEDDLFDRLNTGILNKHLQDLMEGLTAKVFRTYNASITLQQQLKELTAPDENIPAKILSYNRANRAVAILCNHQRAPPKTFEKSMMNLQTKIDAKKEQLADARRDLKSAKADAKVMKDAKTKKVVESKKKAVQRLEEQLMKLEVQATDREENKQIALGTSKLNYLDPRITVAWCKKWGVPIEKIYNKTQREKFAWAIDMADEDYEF

[7] = test system: Pseudomonas aeruginosa; test: Antimicrobial activity against Pseudomonas aeruginosa at 2.5 ug/mL by agar diffusion method; format: functional; details: read-out: IZ
[8] = test system: Staphylococcus aureus; test: Antimicrobial activity against Staphylococcus aureus at 1.25 ug/mL by agar diffusion method; format: functional; details: read-out: IZ
[9] = test system: Penicillium italicum; test: Antimicrobial activity against Penicillium italicum at 5 ug/mL by agar diffusion method; format: functional; details: read-out: IZ
[10] = test system: Aspergillus fumigatus; test: Antimicrobial activity against Aspergillus fumigatus at 1.25 ug/mL by agar diffusion method; format: functional; details: read-out: IZ
[11] = test system: Escherichia coli; test: Antimicrobial activity against Escherichia coli at 2.5 ug/mL by agar diffusion method; format: functional; details: read-out: IZ
[12] = test system: Hepatitis C virus; test: Antiviral activity against HCV by cell based replicon assay; format: functional, Hepacivirus hominis
Summary of the method: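 HCV replicon cells plated at 1×10^4 per well. Next day incubated at 37 °C with serially diluted compound in DMEM with 2% FBS and 0.5% DMSO. HCV RNA copy number measured by quantitative RT-PCR on total cellular RNA. Each point is the average of five replicates. Cytotoxicity measured by MTS in parallel.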

[13] = test system: Syncephalastrum racemosum; test: Antimicrobial activity against Syncephalastrum racemosum at 1.25 ug/mL by agar diffusion method; format: functional; details: read-out: IZ
[14] = test system: Escherichia coli; test: Antimicrobial activity against Escherichia coli at 1.25 ug/mL by agar diffusion method; format: functional; details: read-out: IZ
[15] = test system: Penicillium italicum; test: Antimicrobial activity against Penicillium italicum at 2.5 ug/mL by agar diffusion method; format: functional; details: read-out: IZ
[16] = test system: Escherichia coli; test: Antimicrobial activity against Escherichia coli at 5 ug/mL by agar diffusion method; format: functional; details: read-out: IZ
[17] = target: DNA topoisomerase 2-alpha (Mus musculus) (UniProt Q01320); test: Inhibition of topoisomerase 2 from mouse P388 cells assessed as relaxation of pBR322 DNA by agarose gel electrophoresis relative to etoposide; format: cell-based
Chain of DNA topoisomerase 2-alpha (Mus musculus) (Q01320 whole entry): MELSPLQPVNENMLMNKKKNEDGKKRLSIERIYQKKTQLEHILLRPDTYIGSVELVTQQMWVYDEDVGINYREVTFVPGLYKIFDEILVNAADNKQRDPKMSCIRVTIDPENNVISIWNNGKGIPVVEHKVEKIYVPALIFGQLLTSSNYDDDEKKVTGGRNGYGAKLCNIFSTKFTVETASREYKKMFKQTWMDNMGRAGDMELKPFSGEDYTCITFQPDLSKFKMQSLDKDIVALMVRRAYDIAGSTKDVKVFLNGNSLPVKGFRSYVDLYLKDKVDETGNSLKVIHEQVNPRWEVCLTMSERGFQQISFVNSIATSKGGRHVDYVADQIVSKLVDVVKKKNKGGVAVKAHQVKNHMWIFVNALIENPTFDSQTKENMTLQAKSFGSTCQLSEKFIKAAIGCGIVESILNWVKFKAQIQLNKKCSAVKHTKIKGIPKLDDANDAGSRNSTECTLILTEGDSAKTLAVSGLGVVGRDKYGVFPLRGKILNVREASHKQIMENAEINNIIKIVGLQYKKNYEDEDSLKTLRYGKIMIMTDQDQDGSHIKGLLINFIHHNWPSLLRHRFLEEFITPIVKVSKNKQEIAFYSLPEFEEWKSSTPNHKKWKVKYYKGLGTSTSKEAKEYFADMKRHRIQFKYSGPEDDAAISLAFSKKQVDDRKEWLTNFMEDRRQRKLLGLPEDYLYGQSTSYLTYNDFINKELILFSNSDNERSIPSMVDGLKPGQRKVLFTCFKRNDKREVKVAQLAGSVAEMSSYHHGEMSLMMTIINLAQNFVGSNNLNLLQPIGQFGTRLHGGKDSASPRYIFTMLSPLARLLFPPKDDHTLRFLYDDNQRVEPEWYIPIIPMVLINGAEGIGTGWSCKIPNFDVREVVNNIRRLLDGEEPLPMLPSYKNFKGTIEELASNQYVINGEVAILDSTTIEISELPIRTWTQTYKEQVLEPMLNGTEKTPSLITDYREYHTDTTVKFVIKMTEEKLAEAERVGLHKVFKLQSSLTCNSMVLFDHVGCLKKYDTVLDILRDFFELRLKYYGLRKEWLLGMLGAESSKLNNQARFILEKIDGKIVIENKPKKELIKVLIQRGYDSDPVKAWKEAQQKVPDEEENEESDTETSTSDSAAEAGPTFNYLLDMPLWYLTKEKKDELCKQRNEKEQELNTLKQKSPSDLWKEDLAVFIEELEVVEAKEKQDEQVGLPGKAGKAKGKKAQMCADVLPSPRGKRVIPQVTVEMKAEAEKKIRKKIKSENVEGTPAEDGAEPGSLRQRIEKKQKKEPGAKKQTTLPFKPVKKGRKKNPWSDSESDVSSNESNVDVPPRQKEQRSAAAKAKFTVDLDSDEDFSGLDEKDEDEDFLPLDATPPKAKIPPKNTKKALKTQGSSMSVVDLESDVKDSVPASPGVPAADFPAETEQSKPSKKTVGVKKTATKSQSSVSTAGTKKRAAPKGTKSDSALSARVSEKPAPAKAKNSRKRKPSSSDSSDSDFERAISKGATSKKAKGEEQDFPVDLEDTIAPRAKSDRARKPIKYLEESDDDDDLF
Summary of the method: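 Topoisomerase II purified from P388 cells. One unit relaxes 0.125 µg supercoiled pBR322 DNA, incubated with or without inhibitor at 30 °C for 1 h in 50 mM Tris-HCl pH 8.0, 100 mM KCl, 10 mM MgCl2, 0.5 mM DTT, 1 mM ATP and 30 µg/ml BSA. Products run on 0.7% agarose in TBE, stained with ethidium bromide and imaged under UV.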

[18] = test system: Bacillus subtilis; test: Antimicrobial activity against Bacillus subtilis at 2.5 ug/mL by agar diffusion method; format: functional; details: read-out: IZ
[19] = test system: Candida albicans; test: Antimicrobial activity against Candida albicans at 5 ug/mL by agar diffusion method; format: functional; details: read-out: IZ
[20] = test system: Aspergillus fumigatus; test: Antimicrobial activity against Aspergillus fumigatus at 2.5 ug/mL by agar diffusion method; format: functional; details: read-out: IZ
[21] = test system: MC-38; test: Antitumor activity against mouse Colon 38 cells implanted in iv dosed C57BL/6 mouse administered as single dose; format: functional, organism-based
Summary of the method: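 Female C57BL/6 mice, 6 weeks old, given about 30 mg Colon 38 tumor tissue s.c. in the flank. Randomized into groups of n = 5 when tumors reached about 300 mm3 (day 1). Compound in 5% glucose given as a single iv tail-vein dose on day 1; controls received 5% glucose. Tumor volume = (length × width²)/2 and body weight tracked.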

[22] = test system: Radical scavenging activity; test: Antioxidant activity assessed as DPPH free radical scavenging activity by measuring reduction in DPPH absorbance by ELISA relative to untreated control; format: functional; set-up: concentration or dose not given beside the values
Summary of the method: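 Test compounds dissolved in DMSO, ascorbic acid standard in water, both serially diluted. 10 µl sample added to 90 µl of 100 µM DPPH in methanol and kept in the dark at 37 °C for 30 min. Absorbance read at 515 nm. Blank is DMSO plus DPPH. % reduction = (A_B − A_A)/A_B × 100. Run in triplicate.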

[23] = test system: Syncephalastrum racemosum; test: Antimicrobial activity against Syncephalastrum racemosum at 2.5 ug/mL by agar diffusion method; format: functional; details: read-out: IZ
[24] = test system: Candida albicans; test: Antimicrobial activity against Candida albicans at 2.5 ug/mL by agar diffusion method; format: functional; details: read-out: IZ
[25] = test system: Candida albicans; test: Antimicrobial activity against Candida albicans at 1.25 ug/mL by agar diffusion method; format: functional; details: read-out: IZ
[26] = test system: Syncephalastrum racemosum; test: Antimicrobial activity against Syncephalastrum racemosum at 5 ug/mL by agar diffusion method; format: functional; details: read-out: IZ
[27] = test system: Measles morbillivirus; test: Antiviral activity against Measles virus infected in intracranially dosed hamster assessed as inhibition of subacute sclerosing panencephalitis; format: functional
Summary of the method: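 Hamsters under ether anesthesia injected intracranially, into the subarachnoid space at 2 mm depth, at 5, 10 and 20 mg/kg/day for 10 days. Four animals per group sacrificed on days 1–20. Brains homogenized in PBS and centrifuged, supernatant deproteinized with ethanol, then MIC in brain tissue determined by HPLC and bioassay.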

[28] = test system: Pseudomonas aeruginosa; test: Antimicrobial activity against Pseudomonas aeruginosa at 5 ug/mL by agar diffusion method; format: functional; details: read-out: IZ
[29] = test system: Pseudomonas aeruginosa; test: Antimicrobial activity against Pseudomonas aeruginosa at 1.25 ug/mL by agar diffusion method; format: functional; details: read-out: IZ
[30] = test system: Staphylococcus aureus; test: Antimicrobial activity against Staphylococcus aureus at 5 ug/mL by agar diffusion method; format: functional; details: read-out: IZ
[31] = test system: Bacillus subtilis; test: Antimicrobial activity against Bacillus subtilis at 5 ug/mL by agar diffusion method; format: functional; details: read-out: IZ

| SMILES | zone of inhibition at 1.25 µg/mL [1] | zone of inhibition at 5 µg/mL [2] | IC50 [3] | zone of inhibition at 2.5 µg/mL [4] | zone of inhibition at 1.25 µg/mL [5] | Ratio [6] | zone of inhibition at 2.5 µg/mL [7] | zone of inhibition at 1.25 µg/mL [8] | zone of inhibition at 5 µg/mL [9] | zone of inhibition at 1.25 µg/mL [10] | zone of inhibition at 2.5 µg/mL [11] | MIC [12] | zone of inhibition at 1.25 µg/mL [13] | zone of inhibition at 1.25 µg/mL [14] | zone of inhibition at 2.5 µg/mL [15] | zone of inhibition at 5 µg/mL [16] | Ratio [17] | zone of inhibition at 2.5 µg/mL [18] | zone of inhibition at 5 µg/mL [19] | zone of inhibition at 2.5 µg/mL [20] | further results |
| --- | --- | --- | --- | --- | --- | --- | --- | --- | --- | --- | --- | --- | --- | --- | --- | --- | --- | --- | --- | --- | --- |
| O=C1/C(=N/Nc2cccc(Cl)c2)CCCc2ccccc21 | 0 mm | 14 mm | 54.1 µM | 9 mm | 7 mm | 4.9 | 0 mm | 5 mm | 0 mm | 6 mm | 0 mm | 1 µg/mL (≈ 3.35 µM) | 6 mm | 0 mm | 0 mm | 9 mm | 5 | 10 mm | 15 mm | 8 mm | Activity [21]: Active; Activity [22]: 84.1%; zone of inhibition at 2.5 µg/mL [23]: 9 mm; zone of inhibition at 2.5 µg/mL [24]: 11 mm; zone of inhibition at 1.25 µg/mL [25]: 7 mm; zone of inhibition at 5 µg/mL [26]: 16 mm; MIC [27]: 6 µg/mL (≈ 20.1 µM); zone of inhibition at 5 µg/mL [28]: 0 mm; zone of inhibition at 1.25 µg/mL [29]: 0 mm; zone of inhibition at 5 µg/mL [30]: 12 mm; zone of inhibition at 5 µg/mL [31]: 17 mm |
| O=C1/C(=N/Nc2ccc([N+](=O)[O-])cc2)CCCc2ccccc21 | 0 mm | 18 mm | 5.13 µM | 3 mm | 3 mm | 4.4 | 0 mm | 0 mm | 0 mm | 5 mm | 0 mm | 1.03 µg/mL (≈ 3.34 µM) | 4 mm | 0 mm | 0 mm | 8 mm | 4.6 | 8 mm | 12 mm | 8 mm | Activity [21]: Active; Activity [22]: 82%; zone of inhibition at 2.5 µg/mL [23]: 9 mm; zone of inhibition at 2.5 µg/mL [24]: 6 mm; zone of inhibition at 1.25 µg/mL [25]: 0 mm; zone of inhibition at 5 µg/mL [26]: 16 mm; MIC [27]: 6.08 µg/mL (≈ 19.7 µM); zone of inhibition at 5 µg/mL [28]: 0 mm; zone of inhibition at 1.25 µg/mL [29]: 0 mm; zone of inhibition at 5 µg/mL [30]: 9 mm; zone of inhibition at 5 µg/mL [31]: 14 mm |
